{
  "source": "ChEMBL document CHEMBL4190394",
  "about": "“Discovery of Novel Pazopanib-Based HDAC and VEGFR Dual Inhibitors Targeting Cancer Epigenetics and Angiogenesis Simultaneously” (J Med Chem, 2018)",
  "key": {"[1]": {"target": "T1, Vascular endothelial growth factor receptor 2 (Homo sapiens, UniProt P35968)", "T1 sequence (P35968 whole entry)": "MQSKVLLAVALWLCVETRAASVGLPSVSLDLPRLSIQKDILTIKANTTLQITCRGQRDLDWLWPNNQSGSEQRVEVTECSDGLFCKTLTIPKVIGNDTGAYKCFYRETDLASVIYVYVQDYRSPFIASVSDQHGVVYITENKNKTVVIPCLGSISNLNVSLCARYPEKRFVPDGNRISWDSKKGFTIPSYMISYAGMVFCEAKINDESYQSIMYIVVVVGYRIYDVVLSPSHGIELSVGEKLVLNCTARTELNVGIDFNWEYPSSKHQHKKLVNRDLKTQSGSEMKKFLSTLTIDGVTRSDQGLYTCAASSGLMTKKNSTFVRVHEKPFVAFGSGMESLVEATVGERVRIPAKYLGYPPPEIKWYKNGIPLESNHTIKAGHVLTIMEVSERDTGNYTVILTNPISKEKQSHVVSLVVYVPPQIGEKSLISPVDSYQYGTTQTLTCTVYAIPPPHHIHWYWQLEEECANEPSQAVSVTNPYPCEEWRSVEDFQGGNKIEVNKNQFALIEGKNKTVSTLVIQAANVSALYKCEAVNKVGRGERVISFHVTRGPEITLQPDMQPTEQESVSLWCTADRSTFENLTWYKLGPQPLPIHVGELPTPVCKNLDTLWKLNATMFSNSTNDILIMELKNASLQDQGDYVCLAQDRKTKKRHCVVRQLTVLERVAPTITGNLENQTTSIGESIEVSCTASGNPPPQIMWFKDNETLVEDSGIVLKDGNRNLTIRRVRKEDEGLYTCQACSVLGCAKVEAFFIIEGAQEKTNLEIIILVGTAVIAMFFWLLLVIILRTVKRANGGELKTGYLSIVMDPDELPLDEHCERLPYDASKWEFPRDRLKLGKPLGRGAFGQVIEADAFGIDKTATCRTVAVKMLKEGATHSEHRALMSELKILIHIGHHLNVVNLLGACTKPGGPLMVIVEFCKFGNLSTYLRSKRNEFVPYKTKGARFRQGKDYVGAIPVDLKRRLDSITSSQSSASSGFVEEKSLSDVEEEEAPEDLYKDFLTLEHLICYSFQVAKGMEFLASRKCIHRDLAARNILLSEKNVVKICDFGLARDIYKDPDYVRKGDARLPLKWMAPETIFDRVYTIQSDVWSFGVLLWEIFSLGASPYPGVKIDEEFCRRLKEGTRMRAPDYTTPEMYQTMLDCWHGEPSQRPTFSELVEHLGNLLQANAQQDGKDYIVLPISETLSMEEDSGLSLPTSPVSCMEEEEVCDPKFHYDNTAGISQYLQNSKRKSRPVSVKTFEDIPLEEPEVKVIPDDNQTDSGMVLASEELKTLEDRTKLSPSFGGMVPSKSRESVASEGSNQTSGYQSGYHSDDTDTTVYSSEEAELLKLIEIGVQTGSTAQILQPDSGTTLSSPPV", "assay": "Inhibition of VEGFR-2 (unknown origin) at 0.2 uM after 40 mins by kinase-Glo assay relative to control", "method_in_brief": "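VEGFR-2 tested at a single 200 nM concentration in a Kinase-Glo assay. Compound, kinase, substrate and ATP incubated 40 min at room temperature, then Kinase-Glo reagent added for 15 min and luminescence read. Inhibition rate reported. Replicates n ≥ 2.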"}, "HT-29 [2]": {"test_system": "HT-29", "assay": "Antiproliferative activity against human HT-29 cells after 72 hrs by MTT assay", "assay_type": "functional, cell-based", "settings": "HT-29, 72 h"}, "ACHN": {"test_system": "ACHN", "assay": "Antiproliferative activity against human ACHN cells after 72 hrs by MTT assay", "assay_type": "functional, cell-based"}, "AGS": {"test_system": "AGS", "assay": "Antiproliferative activity against human AGS cells after 72 hrs by MTT assay", "assay_type": "functional, cell-based"}, "HeLa": {"test_system": "HeLa", "assay": "Antiproliferative activity against human HeLa cells after 72 hrs by MTT assay", "assay_type": "functional, cell-based"}, "KG-1": {"test_system": "KG-1", "assay": "Antiproliferative activity against human KG1 cells after 72 hrs by MTT assay", "assay_type": "functional, cell-based", "settings": "KG-1, 72 h"}, "HEL": {"test_system": "HEL", "assay": "Antiproliferative activity against human HEL cells after 72 hrs by MTT assay", "assay_type": "functional, cell-based"}, "MOLT-4": {"test_system": "MOLT-4", "assay": "Antiproliferative activity against human MOLT4 cells after 72 hrs by MTT assay", "assay_type": "functional, cell-based", "settings": "MOLT-4, 72 h"}, "HUVEC [3]": {"test_system": "HUVEC", "assay": "Cytotoxicity activity against HUVEC after 72 hrs by MTT assay", "assay_type": "cell-based", "settings": "Homo sapiens", "method_in_brief": "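HUVECs kept in RPMI1640 with 10% FBS at 37 °C, 5% CO2. Cells seeded the day before, grown 12 h, then exposed to a range of compound concentrations for 72 h. Then 0.5% MTT added for 4 h, formazan dissolved in DMSO, and absorbance read at 570 nm.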"}, "Histone deacetylase 1": {"target": "Histone deacetylase 1 (Homo sapiens, UniProt Q13547)", "sequence (Q13547 whole entry)": "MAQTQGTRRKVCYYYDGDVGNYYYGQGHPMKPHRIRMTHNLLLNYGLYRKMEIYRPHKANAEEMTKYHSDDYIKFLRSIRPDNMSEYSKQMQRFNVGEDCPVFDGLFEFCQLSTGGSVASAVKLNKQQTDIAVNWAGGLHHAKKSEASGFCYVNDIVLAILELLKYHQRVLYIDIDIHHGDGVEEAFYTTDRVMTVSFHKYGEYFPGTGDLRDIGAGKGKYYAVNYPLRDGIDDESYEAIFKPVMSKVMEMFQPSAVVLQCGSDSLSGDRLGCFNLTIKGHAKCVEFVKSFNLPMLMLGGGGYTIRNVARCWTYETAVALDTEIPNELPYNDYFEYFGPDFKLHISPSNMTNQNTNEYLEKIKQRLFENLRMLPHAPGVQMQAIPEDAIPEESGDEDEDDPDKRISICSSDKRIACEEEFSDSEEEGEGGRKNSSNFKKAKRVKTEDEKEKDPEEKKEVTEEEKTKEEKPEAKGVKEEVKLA", "assay": "Inhibition of HDAC1 (unknown origin) using fluorogenic substrate preincubated for 5 mins followed by substrate addition measured after 30 mins by fluorescence-based assay"}, "Histone deacetylase 3": {"target": "Histone deacetylase 3 (Homo sapiens, UniProt O15379)", "sequence (O15379 whole entry)": "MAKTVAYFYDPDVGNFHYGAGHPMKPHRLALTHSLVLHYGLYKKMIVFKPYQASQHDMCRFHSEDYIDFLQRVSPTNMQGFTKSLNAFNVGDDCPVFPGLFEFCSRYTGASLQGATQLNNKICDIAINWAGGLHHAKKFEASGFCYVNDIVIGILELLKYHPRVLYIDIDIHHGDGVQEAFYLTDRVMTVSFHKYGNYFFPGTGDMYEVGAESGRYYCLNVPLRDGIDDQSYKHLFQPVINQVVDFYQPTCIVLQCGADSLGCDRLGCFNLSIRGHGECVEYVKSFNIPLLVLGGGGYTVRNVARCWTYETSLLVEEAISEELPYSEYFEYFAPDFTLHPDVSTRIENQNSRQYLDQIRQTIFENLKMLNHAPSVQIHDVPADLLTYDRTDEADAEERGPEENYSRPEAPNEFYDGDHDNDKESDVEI"}, "[4]": {"target": "T1, Vascular endothelial growth factor receptor 2", "assay": "Inhibition of VEGFR-2 (unknown origin) after 40 mins by kinase-Glo assay", "method_in_brief": "(§1)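 Kinase-Glo luminescent assay run by a contract lab. Compound, kinase, substrate and ATP diluted in kinase buffer and incubated 40 min at room temperature. IC50 obtained by nonlinear regression of normalized dose–response.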"}, "[5]": {"target": "Vascular endothelial growth factor receptor 1 (Homo sapiens, UniProt P17948)", "sequence (P17948 whole entry)": "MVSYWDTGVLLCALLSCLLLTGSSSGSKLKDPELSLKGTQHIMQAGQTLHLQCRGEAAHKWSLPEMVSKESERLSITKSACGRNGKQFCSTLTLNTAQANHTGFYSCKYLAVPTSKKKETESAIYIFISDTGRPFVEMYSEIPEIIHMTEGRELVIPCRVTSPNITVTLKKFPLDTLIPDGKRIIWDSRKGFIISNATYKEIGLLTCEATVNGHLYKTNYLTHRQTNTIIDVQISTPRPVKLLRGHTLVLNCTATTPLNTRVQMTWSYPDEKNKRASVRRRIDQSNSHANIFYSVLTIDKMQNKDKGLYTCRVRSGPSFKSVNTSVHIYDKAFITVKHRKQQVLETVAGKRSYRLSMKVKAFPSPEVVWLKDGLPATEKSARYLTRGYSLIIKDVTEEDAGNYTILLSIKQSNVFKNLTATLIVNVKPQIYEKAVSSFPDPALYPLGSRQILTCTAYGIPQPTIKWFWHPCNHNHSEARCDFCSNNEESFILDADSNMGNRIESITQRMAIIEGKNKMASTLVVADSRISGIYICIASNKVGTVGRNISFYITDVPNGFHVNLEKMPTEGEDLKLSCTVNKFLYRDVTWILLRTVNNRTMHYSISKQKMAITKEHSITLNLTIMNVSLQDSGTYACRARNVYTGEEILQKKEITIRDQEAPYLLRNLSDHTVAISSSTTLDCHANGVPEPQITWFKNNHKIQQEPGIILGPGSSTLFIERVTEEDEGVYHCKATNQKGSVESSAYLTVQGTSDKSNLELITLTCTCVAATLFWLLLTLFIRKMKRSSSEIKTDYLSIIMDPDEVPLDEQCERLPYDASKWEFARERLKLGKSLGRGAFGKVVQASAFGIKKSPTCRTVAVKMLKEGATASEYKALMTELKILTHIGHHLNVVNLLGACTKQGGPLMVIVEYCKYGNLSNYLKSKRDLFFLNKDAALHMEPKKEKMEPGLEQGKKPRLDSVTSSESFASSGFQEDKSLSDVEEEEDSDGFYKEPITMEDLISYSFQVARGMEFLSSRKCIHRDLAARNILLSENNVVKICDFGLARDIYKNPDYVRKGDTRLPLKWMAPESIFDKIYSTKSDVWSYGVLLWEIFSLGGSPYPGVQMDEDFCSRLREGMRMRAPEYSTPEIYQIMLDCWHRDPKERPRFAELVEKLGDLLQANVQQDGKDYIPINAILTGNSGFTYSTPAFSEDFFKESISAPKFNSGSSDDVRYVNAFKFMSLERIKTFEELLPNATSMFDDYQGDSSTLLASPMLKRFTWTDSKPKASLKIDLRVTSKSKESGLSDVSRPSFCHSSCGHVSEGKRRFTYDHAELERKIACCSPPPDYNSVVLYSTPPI", "assay": "Inhibition of VEGFR-1 (unknown origin) after 40 mins by kinase-Glo assay", "method_in_brief": "as §1"}, "[6]": {"target": "Fibroblast growth factor receptor 1 (Homo sapiens, UniProt P11362)", "assay": "Inhibition of FGFR1 (unknown origin) after 40 mins by kinase-Glo assay"}, "[7]": {"target": "Macrophage colony-stimulating factor 1 receptor (Homo sapiens, UniProt P07333)", "sequence (P07333 whole entry)": "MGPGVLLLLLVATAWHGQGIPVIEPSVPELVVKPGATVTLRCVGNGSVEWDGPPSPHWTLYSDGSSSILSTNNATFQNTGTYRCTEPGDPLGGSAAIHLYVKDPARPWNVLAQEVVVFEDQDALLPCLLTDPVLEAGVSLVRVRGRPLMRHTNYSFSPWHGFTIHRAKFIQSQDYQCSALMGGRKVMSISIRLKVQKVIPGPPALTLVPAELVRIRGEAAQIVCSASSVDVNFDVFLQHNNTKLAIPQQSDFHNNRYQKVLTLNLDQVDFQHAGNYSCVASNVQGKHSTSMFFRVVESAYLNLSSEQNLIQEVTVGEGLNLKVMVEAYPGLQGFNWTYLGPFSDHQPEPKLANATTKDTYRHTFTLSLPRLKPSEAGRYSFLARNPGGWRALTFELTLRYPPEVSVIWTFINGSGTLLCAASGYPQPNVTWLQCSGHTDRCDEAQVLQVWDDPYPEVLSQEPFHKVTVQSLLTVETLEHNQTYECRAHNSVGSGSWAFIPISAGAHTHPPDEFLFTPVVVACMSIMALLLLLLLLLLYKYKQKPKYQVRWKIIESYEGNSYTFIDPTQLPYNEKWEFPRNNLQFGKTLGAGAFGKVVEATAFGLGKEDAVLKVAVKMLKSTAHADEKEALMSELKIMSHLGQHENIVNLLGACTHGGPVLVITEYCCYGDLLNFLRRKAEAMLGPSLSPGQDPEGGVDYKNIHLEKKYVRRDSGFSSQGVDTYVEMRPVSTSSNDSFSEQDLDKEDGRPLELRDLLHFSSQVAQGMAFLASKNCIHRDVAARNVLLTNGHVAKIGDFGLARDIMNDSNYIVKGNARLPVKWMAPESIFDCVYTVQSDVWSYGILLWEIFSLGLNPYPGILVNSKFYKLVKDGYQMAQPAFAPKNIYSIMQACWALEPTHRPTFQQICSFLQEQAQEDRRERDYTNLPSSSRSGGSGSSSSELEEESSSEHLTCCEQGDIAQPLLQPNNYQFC", "assay": "Inhibition of C-fms (unknown origin) after 40 mins by kinase-Glo assay"}, "[8]": {"target": "T1, Vascular endothelial growth factor receptor 2", "assay": "Inhibition of VEGF-stimulated VEGFR2 phosphorylation in human HUVEC cells at 100 nM preincubated for 2 hrs followed by VEGF stimulation by Western blot analysis", "assay_type": "cell-based", "method_in_brief": "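HUVECs pretreated 2 h with compound or DMSO, then stimulated with VEGF (50 ng/ml). Cells lysed in ice-cold RIPA and protein measured by BCA. Lysates run on SDS-PAGE and immunoblotted for phospho-VEGFR-2, with total VEGFR-2 as loading control. Detection by ECL.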"}, "HUVEC [9]": {"test_system": "HUVEC", "assay": "Antiangiogenic activity in human HUVEC cells assessed as reduction in capillary-like tubular network formation at 0.1 uM after 6 hrs by phase-contrast microscopy", "assay_type": "functional, cell-based", "method_in_brief": "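HUVECs trypsinized and seeded at 40000/well on Matrigel polymerized 0.5 h at 37 °C. Cells held 6 h at 37 °C in M199 with 5% FBS, with compound or DMSO. Tube formation viewed and photographed by phase-contrast microscopy at 200 magnification. Three independent experiments.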"}, "[10]": {"assay": "Cmax in Sprague-Dawley rat at 2 mg/kg, iv by LC-MS/MS analysis", "assay_type": "ADME, organism-based", "parameters": "dose 2 mg/kg, route intravenous", "settings": "in vivo", "method_in_brief": "(§2)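 Sprague–Dawley rats (N = 6) dosed with the hydrochloride salt, 2 mg/kg IV or 10 mg/kg PO. Jugular vein blood drawn at set time points and kept on ice. Plasma separated by centrifugation, stored at -80 °C, and quantified by LC-MS/MS.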"}, "[11]": {"assay": "Half life in Sprague-Dawley rat at 2 mg/kg, iv by LC-MS/MS analysis", "assay_type": "ADME, organism-based", "settings": "in vivo", "method_in_brief": "as §2"}, "[12]": {"assay": "Half life in Sprague-Dawley rat at 10 mg/kg, po by LC-MS/MS analysis", "assay_type": "ADME, organism-based", "settings": "in vivo", "method_in_brief": "as §2"}, "[13]": {"assay": "Tmax in Sprague-Dawley rat at 2 mg/kg, iv by LC-MS/MS analysis", "assay_type": "ADME, organism-based", "settings": "in vivo", "method_in_brief": "as §2"}, "[14]": {"assay": "Tmax in Sprague-Dawley rat at 10 mg/kg, po by LC-MS/MS analysis", "assay_type": "ADME, organism-based", "settings": "in vivo", "method_in_brief": "as §2"}, "[15]": {"assay": "Cmax in Sprague-Dawley rat at 10 mg/kg, po by LC-MS/MS analysis", "assay_type": "ADME, organism-based", "parameters": "dose 10 mg/kg, route oral", "settings": "in vivo", "method_in_brief": "as §2"}, "[16]": {"assay": "AUC (0 to t) in Sprague-Dawley rat at 2 mg/kg, iv by LC-MS/MS analysis", "assay_type": "ADME, organism-based", "settings": "in vivo", "method_in_brief": "as §2"}, "[17]": {"assay": "AUC (0 to t) in Sprague-Dawley rat at 10 mg/kg, po by LC-MS/MS analysis", "assay_type": "ADME, organism-based", "settings": "in vivo"}, "[18]": {"assay": "MRT (0 to t) in Sprague-Dawley rat at 10 mg/kg, po by LC-MS/MS analysis", "assay_type": "ADME, organism-based", "settings": "in vivo", "method_in_brief": "as §2"}, "[19]": {"assay": "Apparent volume of distribution in Sprague-Dawley rat at 2 mg/kg, iv by LC-MS/MS analysis", "assay_type": "ADME, organism-based", "settings": "in vivo, read-out: Vz", "method_in_brief": "as §2"}, "HT-29 [20]": {"test_system": "HT-29", "assay": "Antitumor activity against human HT-29 cells xenografted in BALB/c nu mouse assessed as tumor growth level at 50 mg/kg, po administered for 25 consecutive days measured every 3 days during compound dosing relative to control", "assay_type": "functional", "method_in_brief": "(§3)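 HT-29 cells (1×10^7) implanted s.c. in right flank of male BALB/c-nu mice aged 5–6 weeks. At about 100 mm³ (day 10), mice randomized 6 per group and dosed orally for 25 consecutive days. Controls received PBS with 5% DMSO. T/C is mean RTV (Vt/V0) treated over control. TGI taken from final tumor weights. Student's two-tailed t test.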"}, "HT-29 [21]": {"test_system": "HT-29", "assay": "Antitumor activity against human HT-29 cells xenografted in BALB/c nu mouse assessed as tumor growth inhibition at 50 mg/kg, po administered for 25 consecutive days measured every 3 days during compound dosing relative to control", "assay_type": "functional", "settings": "HT-29, po, read-out: TGI", "method_in_brief": "as §3"}, "Mus musculus [22]": {"test_system": "Mus musculus", "assay": "Toxicity in nu BALB/c mouse xenografted with human HT-29 cells assessed as reduction in body weight at 50 mg/kg , po administered for 25 consecutive days measured every day during compound dosing", "assay_type": "organism-based", "settings": "in vivo"}, "Mus musculus [23]": {"test_system": "Mus musculus", "assay": "Hepatotoxicity in nu BALB/c mouse xenografted with human HT-29 cells at 50 mg/kg , po administered for 25 consecutive days by macroscopic analysis", "assay_type": "toxicity, organism-based", "settings": "in vivo", "method_in_brief": "(§4)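 HT-29 xenografted male BALB/c-nu mice dosed orally for 25 days, with PBS (5% DMSO) controls. After treatment mice were sacrificed and dissected, and internal organ injury was examined macroscopically.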"}, "Mus musculus [24]": {"test_system": "Mus musculus", "assay": "Toxicity in nu BALB/c mouse spleen xenografted with human HT-29 cells at 50 mg/kg , po administered for 25 consecutive days by macroscopic analysis", "assay_type": "organism-based", "settings": "in vivo", "method_in_brief": "as §4"}},
  "note": "Calls of active or inactive are those of the source. The rule behind the calls is not given here.",
  "data": [
    {"molecule": "Cc1c2ccc(N(C)c3ccnc(Nc4ccc(C(=O)Nc5ccccc5N)cc4)n3)cc2nn1C", "values": [
      {"measurement": "inhibition", "setting": "[1]", "value": 100, "unit": "%"},
      {"measurement": "IC50", "setting": "HT-29 [2]", "value": 1070, "unit": "nM"},
      {"measurement": "IC50", "setting": "ACHN", "value": "> 5", "unit": "µM"},
      {"measurement": "IC50", "setting": "AGS", "value": "> 5", "unit": "µM"},
      {"measurement": "IC50", "setting": "HeLa", "value": 1710, "unit": "nM"},
      {"measurement": "IC50", "setting": "KG-1", "value": 670, "unit": "nM"},
      {"measurement": "IC50", "setting": "HEL", "value": 1520, "unit": "nM"},
      {"measurement": "IC50", "setting": "MOLT-4", "value": 940, "unit": "nM"},
      {"measurement": "IC50", "setting": "HUVEC [3]", "value": 16, "unit": "µM"},
      {"measurement": "IC50", "setting": "Histone deacetylase 1", "value": 590, "unit": "nM"},
      {"measurement": "IC50", "setting": "Histone deacetylase 3", "value": 430, "unit": "nM"},
      {"measurement": "IC50", "setting": "[4]", "value": 37, "unit": "nM"},
      {"measurement": "IC50", "setting": "[5]", "value": 22, "unit": "nM"},
      {"measurement": "IC50", "setting": "[6]", "value": 192, "unit": "nM"},
      {"measurement": "IC50", "setting": "[7]", "value": 351, "unit": "nM"},
      {"measurement": "inhibition", "setting": "[8]", "value": "Active"},
      {"measurement": "Activity", "setting": "HUVEC [9]", "value": "Active"},
      {"measurement": "Cmax", "setting": "[10]", "value": 2780, "unit": "ng/mL"},
      {"measurement": "half-life", "setting": "[11]", "value": 98.4, "unit": "min"},
      {"measurement": "half-life", "setting": "[12]", "value": 126, "unit": "min"},
      {"measurement": "Tmax", "setting": "[13]", "value": 4.8, "unit": "min"},
      {"measurement": "Tmax", "setting": "[14]", "value": 30, "unit": "min"},
      {"measurement": "Cmax", "setting": "[15]", "value": 3240, "unit": "ng/mL"},
      {"measurement": "AUC(0-t)", "setting": "[16]", "value": 2380, "unit": "ng·h/mL"},
      {"measurement": "AUC(0-t)", "setting": "[17]", "value": 8570, "unit": "ng·h/mL"},
      {"measurement": "MRT last", "setting": "[18]", "value": 2.54, "unit": "h"},
      {"measurement": "Vd", "setting": "[19]", "value": 2.06, "unit": "L/kg"},
      {"measurement": "T/C", "setting": "HT-29 [20]", "value": 65, "unit": "%"},
      {"measurement": "inhibition in vivo at 50 mg/kg", "setting": "HT-29 [21]", "value": 40, "unit": "%"},
      {"measurement": "Activity", "setting": "Mus musculus [22]", "value": "Non-Toxic"},
      {"measurement": "Activity", "setting": "Mus musculus [23]", "value": "Non-Toxic"},
      {"measurement": "Activity", "setting": "Mus musculus [24]", "value": "Non-Toxic"}
    ]}
  ]
}
